Assay outcomes from PubChem.
Compounds with a hit are over-represented: about 3.7% of the library has one in this group of screens.
procasp3 activ – procaspase-3 (human) activation | P42574 | recombinant procaspase-3 D3A, Ac-DEVD-pNA absorbance 405 nm | activation, % at 8.5 µM | 330,000 compounds, 0.11% hits | AID 463141;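 active means activation above the mean of all tested compounds plus 3 SD, cut at about 21% in these data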;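 further: 0% = DMSO alone and 100% = DMSO wells spiked with extra 5 µM PC-3 D3A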
Target sequence (P42574 whole entry D9A/D28A/D175A): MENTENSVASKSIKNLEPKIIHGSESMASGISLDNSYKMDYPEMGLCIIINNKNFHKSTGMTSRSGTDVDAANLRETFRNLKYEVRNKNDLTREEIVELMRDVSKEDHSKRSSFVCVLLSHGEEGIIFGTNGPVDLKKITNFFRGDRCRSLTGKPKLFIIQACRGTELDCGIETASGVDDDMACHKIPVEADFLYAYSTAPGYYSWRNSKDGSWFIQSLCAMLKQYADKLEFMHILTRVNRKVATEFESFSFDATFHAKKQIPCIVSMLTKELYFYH
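Evaluation: percent activation relative to control range; Material: Procaspase-3 D3A mutant, all three cleavage aspartates alanine; Compound: single dose, 8.5 µM nominal compound, 0.8% DMSO; Replication: one well per compound; Signal: absorbance at 405 nm, 0 and 120 min; Schedule: 1 h preincubation plus 2 h reaction at 25 °C.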
aDG glyco up – alpha-DG glycosylation activation. Pro5-aDG cells, alpha-DG glycosylation AlphaScreen (IIH6); 0% Pro5, 100% B10-LARGE cell signal. activation, % at 10 µM. 360,000 compounds, 0.22% hits. AID 624168;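 active means activation of at least 8% versus controls, or a plate z-score of at least 8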;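 further: Pro5 are CHO cells carrying HIG-tagged alpha-DG that lacks glycosylation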
procasp7 counter – counter-screen for procaspase-3 activators: activators of human procaspase-7; P55210; recombinant procaspase-7, Ac-DEVD-pNA absorbance 405 nm; D23A/D198A/D206A triple mutant, cannot self-cleave; scale: DMSO 0, 5 µM enzyme 100; activation, % at 8.5 µM; 330,000 compounds, 0.093% hits;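 active means percent activation above the screen-wide mean plus 3 SD, cut at about 25% in these data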
Target sequence (P55210 whole entry D23A/D198A/D206A): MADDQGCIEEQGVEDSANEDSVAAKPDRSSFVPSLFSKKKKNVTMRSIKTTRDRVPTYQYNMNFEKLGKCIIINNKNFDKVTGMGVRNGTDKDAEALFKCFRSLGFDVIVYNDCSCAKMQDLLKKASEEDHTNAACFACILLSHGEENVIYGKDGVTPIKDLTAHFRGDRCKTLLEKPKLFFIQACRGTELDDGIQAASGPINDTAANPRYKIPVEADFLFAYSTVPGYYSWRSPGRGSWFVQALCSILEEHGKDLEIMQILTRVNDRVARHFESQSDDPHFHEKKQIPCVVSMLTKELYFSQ
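System: Procaspase-7 triple mutant (PC-7 D3A); measure: % activation from two-timepoint absorbance difference, scaled to controls; times: 1 h compound preincubation, 2 h substrate cleavage, 25 °C; also added: Ac-DEVD-pNA substrate, 400 µM as added; measured by: Epi-absorbance of released pNA at 405 nm, two timepoints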
MPTP block – inhibitors of mitochondrial permeability transition pore; inhibition, % at 10 µM; 360,000 compounds, 1.4% hits; AID 602449; isolated mouse mitochondria, Ca2+ swelling absorbance, 30 min;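 active means inhibition of 50% or more, scaled per plate between neutral and stimulator controls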;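 further: 0% = DMSO wells given calcium and 100% = 1 mM EGTA wells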
NR3A LBD binder – modulators (binders) of human NR3A ligand-binding domain | NR3A LBD differential scanning fluorimetry, Tm shift; 0% = protein alone, 100% = glycine-bound protein | Tm shift relative to glycine control, % at 25 µM | 340,000 compounds, 2.5% hits | AID 1259313;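 active means melting temperature shift of at least 10% of the positive control shift, at one fixed dose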
An asterisk follows results filed as active; nt = no result given.

SMILES	procasp3 activ	aDG glyco up	procasp7 counter	MPTP block	NR3A LBD binder
O=C(Nc1ccc(S(=O)(=O)N2CCCC2)cc1)c1ccc([N+](=O)[O-])o1	12.1	-0.3	-11.1	0.3	27.3*
O=C(Nc1ccc(NC(=S)NC(=O)c2ccccc2F)cc1)c1cccs1	-0.7	0.1	-15.5	-2.6	19.5*
Cc1ccc(NC(=O)CNC(=O)c2ccc(OC(F)F)cc2)cc1S(=O)(=O)N1CCCCCC1	nt	0.4	nt	1.1	11.9*
CNc1cc(-c2cccc(C(=O)N3CCOCC3)c2)ncn1	nt	-0.2	nt	-1.8	nt
C/C(=N/NS(=O)(=O)c1ccc(C)cc1)c1c[nH]c2ccccc12	nt	-0.4	nt	-0.5	-9.8
C[C@H](NS(=O)(=O)c1ccccc1F)C(=O)OCC(=O)Nc1ccc2c(c1)OCCO2	-6.3	0.1	9.6	-0.9	-1.0
COc1ccc(C=C2CS(=O)(=O)CC(=Cc3ccc(OC)cc3)C2=O)cc1	nt	0.0	nt	0.2	nt
O=C(CNc1ccc2ccccc2c1)N/N=C/c1cc2ccccc2nc1Cl	-11.2	0.4	-13.9	1.7	0.9
COc1ccc(-n2cnnc2SCC(=O)NC2CC2)cc1	nt	-0.2	nt	-0.3	nt
O=CC(O)C1OC(=O)C(O)C1O (configuration not stated)	nt	-0.1	nt	-0.8	-3.7
CSc1cccc(NC(=O)CCCOc2ccc(Cl)cc2Cl)c1	-2.3	-0.2	-4.0	-4.8	20.1*
CC/C(=N\NC(=O)CNC(=O)/C=C/c1ccco1)c1ccccc1	11.5	-0.3	8.7	-4.4	-0.4
O=C(c1ccc2c3c(cccc13)CC2)C1CCCN(Cc2ccncc2)C1 (configuration not stated)	3.9	0.4	2.9	34.7	-0.9
O=C(Cc1c(Cl)cccc1Cl)N/N=C/c1cccnc1	nt	-0.2	nt	0.7	0.4
COc1ccccc1/C=C/C(=O)Nc1cccc(C(C)=O)c1	-7.6	0.0	-1.7	1.6	21.0*
CC(=O)c1ccc(S(=O)(=O)Nc2ccc(C(=O)N3CCC3)cc2)cc1	nt	-0.4	nt	-1.1	2.1
CC(=O)c1ccc(NC(=O)CSCC(=O)Nc2ccc3ccccc3c2)cc1	-29.2	0.6	3.5	-4.9	13.2*
O=C(Nc1ccc(OCc2ccccc2)cc1)Nc1cccnc1	-1.1	0.0	4.2	0.6	14.6*
CCN(CC)c1ccc(/C=C2/C(=O)ON=C2C)cc1	-3.1	0.0	-7.4	5.9	3.8
CN1CCCC(OC(=O)c2ccccc2F)C1 (configuration not stated)	-7.5	0.7	6.4	1.5	-3.5
Cc1ccc(S(=O)(=O)NC(=O)C2(C)CCN2C(=O)C2CCCCC2)nc1 (configuration not stated)	nt	-0.3	nt	0.4	nt
CC1(C(=O)NCCc2ccccc2)Cc2c(-c3ccccc3)ccnc2O1 (configuration not stated)	nt	0.2	nt	0.3	nt
CCC/C(=N\NC(=O)CNC(=O)/C=C/c1ccco1)c1ccccc1	4.5	0.0	-6.0	-4.5	10.0*
O=c1c2ccccc2sn1-c1ccccc1	nt	0.6	-25.2	5.4	3.3
O=C(Nc1ccc(-c2nc3ccccc3o2)cc1)c1cccnc1	6.2	-0.1	1.0	-0.5	24.7*
SMILES	procasp3 activ	aDG glyco up	procasp7 counter	MPTP block	NR3A LBD binder
O=C(OCC(=O)c1c[nH]c2ccccc12)c1ccc([N+](=O)[O-])s1	-8.1	0.2	-0.9	-0.3	9.7
CCc1cc(-c2n[nH]c(C)c2-c2ccccc2Cl)c(O)cc1OC	2.9	0.0	4.0	1.0	13.2*
O=C(COC(=O)c1ccc(Cl)c(S(=O)(=O)N2CCN(c3ccc(F)cc3)CC2)c1)Nc1cccc(Cl)c1	3.0	-0.2	4.4	26.0	25.3*
CC(C)=CCC/C(C)=C/Cc1c(O)ccc(C(=O)/C=C/c2ccc(O)cc2)c1O	-0.3	1.0	-5.8	2.2	29.0*
CCC(=O)Nc1cccc(C2=NOC3(C2)C[C@@H](C(N)=O)N(C(=O)C(c2ccccc2)c2ccccc2)C3)c1 (some centres not stated)	0.8	0.1	-2.0	-2.2	-2.5
O=C(O)COc1ccccc1C=NNc1ccc([N+](=O)[O-])cc1S(=O)(=O)Nc1ccc(Cl)cc1	-22.2	1.9	-38.6	-1.3	24.4*
COc1cc(NS(=O)(=O)c2ccc(Nc3nc(-c4cccc([N+](=O)[O-])c4)cs3)cc2)nc(OC)n1	4.6	-0.4	5.8	-0.3	28.9*
COc1cc(-n2c(=O)c3ccccc3n(Cc3cc(=O)n4ccccc4n3)c2=O)cc(OC)c1OC	1.0	-0.4	5.1	0.1	0.6
Fc1cccc(/C=N/Nc2ccccn2)c1	5.4	-0.2	4.1	-5.1	12.8*
COc1cccc(-n2cc(CNCc3cn(C)nc3-c3ccccc3F)cn2)c1	-0.6	0.3	1.4	0.7	-1.2
CSC1=N/C(=C\c2ccccc2F)C(=O)S1	-2.2	0.6	-4.9	-0.4	15.7*
c1ccc(-c2nnc(-c3ccccc3)nn2)cc1	4.2	0.1	-4.1	-0.1	-3.7
Oc1ccc(-c2csc(Nc3ccccn3)n2)cc1O	-17.2	-0.3	-24.8	4.0	33.4*
COc1ccc(-n2nc([N+](=O)[O-])c(=NCCc3ccc(C)cc3)n2O)cc1	4.6	0.4	-3.0	1.6	-5.2
CC(OC(=O)c1ccc([N+](=O)[O-])o1)C(=O)Nc1nc(-c2ccc(F)c(F)c2)cs1 (configuration not stated)	nt	-0.2	nt	-0.9	14.8*
COc1ccc(CC(N)c2csc(Nc3nncc4ccccc34)n2)cc1 (configuration not stated)	nt	-0.3	nt	3.0	nt
Cc1cccc(OCC(=O)Nc2ccc(NC(=O)c3ccccc3)cc2)c1	0.7	0.1	5.3	1.4	11.7*
COc1ccc(NC(=O)Nc2ccc(OCc3ccccc3)cc2)cn1	nt	0.5	nt	3.2	29.0*
CC(C)NC(=O)C1CC(=O)N(CCc2ccc(F)cc2)C1 (configuration not stated)	nt	0.0	nt	-0.1	nt
O=C(O)C(c1ccccc1)N1C(=O)/C(=C\c2ccc(-c3ccccc3Cl)o2)SC1=S (configuration not stated)	-20.6	0.0	-17.8	2.4	31.1*
CCOc1ccc2nc(N/C(N)=N/C(=S)Nc3ccc(C)c(C)c3)nc(C)c2c1	-0.6	1.1	1.3	-0.5	20.1*
Cc1sc(NC(=O)c2sc3nc4c(C)cccc4cc3c2N)c(C#N)c1C	-9.8	0.4	-7.5	29.7	19.1*
